# From PubChem
# CYP2C19 inhib – blockers of cytochrome P450 2C19 activity – biochemical, luminescence, ADME assay, primary screen; P33261; actives 21% (n = 96,000); AID 778, 2007; inhibition, % at 5 µM; CYP2C19 Supersomes, luciferin-H EGE luminescence, 30 min;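 active = CYP2C19 inhibition above a set limit at 5 µM in the primary screen, cut at about 50% in these data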;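 note: plate controls were negative control wells for no effect and 2.5 mM tranylcypromine positive control for full effect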
# Cav3 T inh – Cav3.2 calcium influx blockers – cell-based, Fluo-4 calcium fluorescence, FDSS, MLSMR library, primary screen. Voltage-dependent T-type calcium channel subunit alpha-1H (Homo sapiens), O95180. Cav3.2-expressing cells; active compounds read low. B-score at 10 µM. actives 4% (n = 100,000);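 active = single-dose well whose peak fluorescence ratio is a statistical outlier from its plate by either plate-standardised score or position-corrected B-score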
# CYP2C19 act – human CYP2C19 activators, primary screen, biochemical, luminescence. recombinant CYP2C19, luciferin-H EGE luminescence; active compounds read high; 0 = fully inhibited enzyme, 1 = untreated enzyme. activation factor at 5 µM. 96,000 tested, under 10 active;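 active = activation factor of at least 2 at 5 µM in the primary screen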;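 note: 0 = wells with 2.5 mM tranylcypromine and 1 = vehicle-only wells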
# HIV Rev-RRE inh – HIV-1 Rev-RRE binding inhibitors, primary screen, biochemical, FRET, protein-RNA interaction; P05866; Rev peptide-RRE RNA binding; inhibition, % at 8 µM; actives 0.79% (n = 97,000); AID 704, 2007;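 active = inhibition above the screen-wide mean plus 3 SD, cut at about 35% in these data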;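 note: 0% = median DMSO wells and 100% = median Neomycin B control wells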
# Target sequence (P05866 whole entry, looked up): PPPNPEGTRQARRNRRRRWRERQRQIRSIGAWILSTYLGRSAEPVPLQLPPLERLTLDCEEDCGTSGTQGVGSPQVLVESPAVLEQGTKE
#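 Test system: labelled RRE RNA duplex and labelled Rev peptide. Times: 5 min compound–RNA preincubation, then 15 min with peptide, 25 °C. Doses: single-dose 8 µM. Measured by: FRET, excitation 480 nm, emission 540 nm donor and 671 nm acceptor. Measure: % inhibition of FRET ratio versus controls.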
# CYP2C9 inh – blockers of cytochrome P450 2C9 activity – biochemical, luminescence, ADME assay, primary screen. CYP2C9 Supersomes, luciferin-H conversion. actives 20% (n = 96,000). P11712. inhibition, % at 5 µM;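 active = blocking of liver enzyme CYP2C9 beyond about 50% at 5 µM, limit read from the data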
# CYP2C9 activ – human CYP2C9 activators, primary screen, biochemical, luminescence; recombinant CYP2C9, luciferin-H conversion; active compounds read high; factor 1 = untreated enzyme, 0 = blocked; Cytochrome P450 2C9 (Homo sapiens), P11712; AID 1024, 2008; actives 1.4% (n = 96,000); activation factor at 5 µM;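 active = activation factor of 2 or more for CYP2C9 at a 5 µM dose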;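 note: 0 = sulfaphenazole-blocked wells and 1 = vehicle-only wells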
# * marks the source's active call; other numbers are inactive results; nt = not tested or not shown. Hits are enriched below; roughly 27% of the tested compounds scored in any of these assays.
SMILES,CYP2C19 inhib,Cav3 T inh,CYP2C19 act,HIV Rev-RRE inh,CYP2C9 inh,CYP2C9 activ
CCc1nnc(NC(=O)C(C)N2C(=O)C3C4C=CC(C4)C3C2=O)s1 (stereo not given),-16.1,0.774,1.2,0.0,2.9,1
CC(C)(C)NC(=O)CSc1nc(-c2ccccc2)c(-c2ccccc2)[nH]1,11.1,-0.995,0.9,9.6,12.2,0.9
Cc1cc(C)n(-c2nc3ccccc3c(=O)n2OC2CCCCC2)n1,68.5*,-0.0481,0.3,5.2,52.5*,0.5
Cc1cc2c3c(ccc(C)c3n1)N=CN2c1ccccc1,38.7,2.04,0.6,7.5,56.1*,0.4
COc1cc2c(cc1NC(=O)c1cccc(Br)c1)CCCC2,-10.4,-0.346,1.1,12.7,-1.7,1
COc1cc(C(=O)Nc2ccc3c(c2)OCCO3)ccc1OC(F)F,88.2*,-0.0665,0.1,nt,-81.4,1.8
CCOC(=O)C1C(C#N)=C(N)OC(C)=C1c1ccncc1 (stereo not given),79.9*,1.85,0.2,9.2,89.9*,0.1
Cc1occc1-c1nnc(SCC(=O)Nc2nccs2)n1CCc1ccccc1,39.5,-2.95,0.6,10.2,26.4,0.7
CCOC(=O)c1c(C)oc2cc(Br)c(OC(C)C(=O)OCC)cc12 (stereo not given),94.5*,-1.47,0.1,5.2,90.6*,0.1
CCC(=O)Nc1ccc(S(=O)(=O)NCCc2ccccc2)cc1,75.3*,1.27,0.2,3.6,35.4,0.6
Cc1cccc(-n2ncc3c(NCc4ccccn4)ncnc32)c1,21.5,-0.324,0.8,1.5,32.5,0.7
O=C(NC1CC1)c1c[nH]c2ccc(S(=O)(=O)Nc3cccc(C(F)(F)F)c3)cc2c1=O,15.4,-5.6*,0.8,10.0,54.2*,0.5
CCN(CC)S(=O)(=O)c1ccc(C2CNC(=O)C2)cc1 (stereo not given),-19.1,1.29,1.2,4.4,10.0,0.9
CC1=Nc2ccccc2/C1=C\c1nc(-c2ccccc2)oc1O,42.2,-0.848,0.6,54.1*,95.0*,0.1
Cc1sc2nc3n(c(=O)c2c1C)NC(=O)CC3,nt,0.674,nt,10.1,nt,nt
COc1nc(OC)nc(N2CCC(C(=O)NCC3CCCCC3)CC2)n1,1.0,1.64,1,0.1,-39.3,1.4
O=C1c2ccccc2S(=O)(=O)c2cc(C(=O)N3CCN(C(=O)c4ccccc4)CC3)ccc21,nt,0.538,nt,nt,nt,nt
COC(=O)c1cc(NC(=O)Cc2ccc(OC)c(OC)c2)cc(C(=O)OC)c1,11.8,0.848,0.9,11.8,82.1*,0.2
CCCN(CC1CC1)C(=O)CSc1ncnc2sc(C)c(C)c12,91.6*,-5.18*,0.1,5.9,53.3*,0.5
O=C(CC1COc2ccccc2O1)NCCc1ccccc1 (stereo not given),54.0*,-0.00839,0.5,3.6,41.5,0.6
Cc1nc2ccccn2c1/C(O)=C1\C(=O)C(=O)N(CCCN(C)C)C1c1ccc(F)cc1 (stereo not given),nt,nt,nt,11.6,nt,nt
CC(=O)Nc1ccc(S(=O)(=O)NNC(=O)COc2ccc(C(C)(C)C)cc2)cc1,12.5,-2.53,0.9,7.8,-8.7,1.1
CN(C1CCCCC1)S(=O)(=O)c1ccccc1,48.7,-0.0255,0.5,4.5,14.1,0.9
C=CCOC(=O)C1=C(C)OC(N)=C(C#N)C1c1ccccc1F (stereo not given),80.6*,nt,0.2,13.0,56.5*,0.4
COc1ccc(/C=C2\CCc3ccccc3C2=O)cc1Cn1nc(C)cc1C,90.2*,-4.27*,0.1,6.2,53.3*,0.5
CCNC(=O)/C(=C/c1ccc2c(c1)OCO2)NC(=O)c1ccc(Br)cc1,31.6,-0.829,0.7,-4.6,25.7,0.7
